# High-throughput results as filed in PubChem BioAssay.
# Sampled rows, rich in hits. Any-hit rate of the full collection: about 4%.
# SIRT5 block: SIRT5 desuccinylase inhibitors, primary screen, biochemical, fluorescence imaging, single point, set 5; Purified SirT5, succinyl-peptide AMC, trypsin-coupled fluorescence; 1.1% of 330,000 active; NAD-dependent protein deacylase sirtuin-5, mitochondrial (Homo sapiens), Q9NXA8; inhibition, % at 15 µM; in the data active = inhibition above about 15%; inconclusive = no clear call, values can overlap the other calls
# rRNA inh HTS: reduced GFP signal of wild-type E. coli, primary screen, bacterial rRNA inhibitor project, GFP/RFP fluorescence, OD600, single point; E. coli WT GFP vs humanized-ribosome RFP mutants, 24 h; stronger effect = lower value; DMSO median 0, no signal -100; GFP signal change (wild-type ribosome), % (concentration not given with the values); 1.6% of 350,000 active; AID 720706, 2013;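 active = significant combined selectivity score with lowered wild-type GFP, culture density cut under 30%, mutant RFP and density less affected; inactive = any of these conditions unmet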
# E-selectin induc: E-selectin induction in HUVECs, primary screen, imaging, HUVEC, immunofluorescence imaging, single point; P16581; normalized: neutral wells 0, TNF-alpha wells 100; activation, % at 7.58 µM; 0.37% of 260,000 active; AID 686992, 2013;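 active = mean E-selectin-positive cell signal at least 10% of the positive control, reached in at least 60% of replicates, without over 20% cell loss; inconclusive = no rule given, readout overlaps actives, possibly toxicity-flagged; inactive = the rest, including those meeting only one limit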
# Target sequence (P16581 whole entry, looked up): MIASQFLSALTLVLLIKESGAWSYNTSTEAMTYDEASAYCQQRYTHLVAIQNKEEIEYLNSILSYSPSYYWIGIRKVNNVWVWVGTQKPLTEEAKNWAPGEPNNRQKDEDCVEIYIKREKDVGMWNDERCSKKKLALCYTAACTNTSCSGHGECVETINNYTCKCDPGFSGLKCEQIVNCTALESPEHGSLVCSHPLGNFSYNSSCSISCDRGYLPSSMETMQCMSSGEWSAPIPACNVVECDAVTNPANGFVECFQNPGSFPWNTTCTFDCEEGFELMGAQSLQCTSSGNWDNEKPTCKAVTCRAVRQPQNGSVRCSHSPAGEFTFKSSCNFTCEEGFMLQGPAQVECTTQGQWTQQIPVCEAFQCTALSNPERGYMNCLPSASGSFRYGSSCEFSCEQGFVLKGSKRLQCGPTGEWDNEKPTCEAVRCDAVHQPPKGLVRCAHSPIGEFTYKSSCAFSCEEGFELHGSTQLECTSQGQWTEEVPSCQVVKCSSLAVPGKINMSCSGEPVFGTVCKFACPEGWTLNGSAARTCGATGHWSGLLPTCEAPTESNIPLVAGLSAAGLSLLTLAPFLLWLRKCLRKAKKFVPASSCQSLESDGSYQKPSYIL
#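 material = human umbilical vein endothelial cells (HUVEC), E-selectin induction | quantity = 3,000 cells/well | medium = EGM-2 growth medium on 0.1% gelatin-coated wells | technique = immunofluorescence imaging | read-out basis = % PE-positive cells | control set = TNF-alpha positive control, DMSO neutral control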
# C2C12 statin: suppressors of statin myotoxicity in C2C12 myotubes, primary screen, cell-based, single point, plate reader; rescue of ATP level, % at 7.49 µM; 0.78% of 330,000 active; C2C12 myotubes + simvastatin, ATP luminescence, 48 h; scaled: DMSO 0, geranylgeraniol control 100;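 active = mean ATP rescue above about 67%, or every replicate alone reaching that limit, limit read from the data, passing the limit was not always enough; inconclusive = no clear call, values can overlap the other calls; inactive = mean under the limit and some replicate under it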;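 also: myotubes were challenged with 10 µM simvastatin during compound exposure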
# FN deposition inh: inhibitors of fibronectin matrix deposition, primary screen, AH1F cells, Alexa488-fibronectin fluorescence, plate reader; AH1F fibroblasts, overnight; inhibition, % at 12.6 µM; 0.086% of 350,000 active; AID 743247, 2014;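 active = mean inhibition across replicates of 30% or more, regardless of how many single replicates reach that level; inconclusive = mean under 30% yet at least half of replicates reach 30%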;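 also: positive control wells lacked labelled fibronectin entirely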
#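 Assay system: AH1F fibroblasts / Quantity: 10000 cells per well / Medium: DMEM plus 2% serum, read in PBS / Reagent: labelled fibronectin 24 nM / Dosing: single dose, pinned / Times: 1 h cell attachment, overnight exposure to compound and label / Signal: fluorescence, ex 485 nm, em 525 nm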
# FGF22 binding: binders of human FGF22 protein, primary screen, FGF22 synaptogenesis inhibitor project, biophysical, thermal shift, single point. Fibroblast growth factor 22 (Homo sapiens), Q9HCT0. recombinant FGF22 thermal shift, SYPRO orange fluorescence; percent of sucrose octasulfate shift, DMSO zero. activity (Tm shift, normalised), % at 9.99 µM. 1.5% of 340,000 active. AID 651658, 2012;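 active = mean Tm shift, scaled 0 neutral to 100 positive control, at about 1.3% or above, every replicate too, limit read from the data; inconclusive = no clear call, values can overlap the other calls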
# An asterisk follows results filed as active; ? = inconclusive; / = no result shown.
SMILES,SIRT5 block,rRNA inh HTS,E-selectin induc,C2C12 statin,FN deposition inh,FGF22 binding
NS(=O)(=O)c1ccc(CCNC(=O)CCS(=O)(=O)c2ccc(Br)cc2)cc1,16*,1,0,11,3,0
COC(=O)c1cn(CC(=O)NCc2ccco2)c2ccccc12,/,/,/,-4,31*,/
COc1ccccc1CNC(=O)C1CCC(CNS(=O)(=O)c2ccc(F)cc2)CC1 (centres undefined),21*,6,0,6,-6,0
C[C@H](CO)N1C[C@H](C)[C@@H](CN(C)C(=O)Nc2ccccc2)Oc2cc(C#CC3(O)CCCC3)ccc2S1(=O)=O,3,-1,0,-13,-8,0
Cc1ccc(NC(=O)Cn2c(CCC(=O)O)ccc2-c2ccc(Cl)cc2)cc1,-6,-25*,/,3,0,0
CN1C(=O)c2cc(NC(=O)c3ccc(F)cc3)ccc2OC[C@H]2O[C@H](CC(=O)NC3CCC3)CC[C@@H]21,-3,3,0,7,-3,0
C[C@@H]1CN([C@@H](C)CO)C(=O)c2c(c3ccccc3n2C)-c2ccccc2CO[C@@H]1CN(C)CC1CC1,8,0,0,-2,-13,0
CCC(C)[C@H](NS(=O)(=O)c1ccc(F)cc1Br)C(=O)OC (some centres undefined),/,-19,0,3,4,43*
Cc1ccc(S(=O)(=O)N2CC[C@@H]3[C@H]2c2cc(Br)ccc2N[C@@H]3CO)cc1,15*,-11,0,-6,-9,0
Cc1ccc(NC(=O)c2ccc3c(c2)OCO3)cc1S(=O)(=O)N1CCOCC1,0,-18*,/,-10,3,0
CO[C@H]1CN(C)C(=O)c2ccc(NS(=O)(=O)c3ccccc3)cc2OC[C@H](C)N(Cc2ccccn2)C[C@H]1C,/,-5,0,14,-2,0
CC(C)NC(=O)Nc1ccc2c(c1)CC(=O)N([C@H](C)CO)C[C@H](C)[C@H](CN(C)Cc1ccc(Cl)c(Cl)c1)O2,7,-4,59*,13,/,0
Cc1ccc(S(=O)(=O)Nc2ccc3c(c2)C(=O)N([C@H](C)CO)C[C@@H](C)[C@H](CN(C)S(=O)(=O)c2cn(C)cn2)O3)cc1,-7,1,0,-12,/,0
CC(Oc1cc2oc(=O)c3c(c2cc1Cl)CCC3)C(=O)NCC1CCC(C(=O)O)CC1 (centres undefined),2,2,/,4,-11,0
CCN(CC)C(=O)[C@H]1C[C@@H]2[C@H](C[C@@H](c3ccccc3)[C@H]1C)N(c1ccc(F)cc1)C(=O)N2CCCOc1ccccc1,/,18,0,/,-2,43*
COC(=O)CCSc1nc(N2CCOCC2)c2c(c1C#N)CC(C)(C)OC2,0,-2,/,9,5,0
O=C(c1cc(COc2cccc(C(F)(F)F)c2)on1)N1CCc2ccccc2C1,-2,-22,/,0,-16,0
COc1ccc2c(c1)[C@]1(C(=O)N2C)C2=C(CCCC2=O)Oc2cc(C)oc(=O)c21,/,9,0,/,4,43*
C[C@H]1C(=O)N(C)CCN1Cc1cn(C)nc1-c1ccc(Oc2ccccc2)cc1,-1,5,0,1,4,44*
CC(OC(=O)C1=Cc2ccccc2OC1)C(=O)NCC1CCCO1 (centres undefined),12,2,/,-1,1,1.9*
CC(C)c1cn(CC[C@@H]2CC[C@H](NS(=O)(=O)Cc3ccccc3)[C@H](CO)O2)nn1,0,2,0,-14,-11,0
COc1cc2cc(CN(CCc3cccc(C)c3)C(=S)NCCCN(C)C)c(=O)[nH]c2cc1OC,-10,-38*,-2,/,-5,0
O=[N+]([O-])c1cc(Cl)ccc1N1CCCC1,0,5,/,-8,5,44*
COc1cc(/C=C/C(=O)OCN2C(=O)c3ccccc3C2=O)ccc1OC(F)F,-1,2,0,/,/,0
Cc1ccc(/C=C/C(=O)NCc2ccc(S(N)(=O)=O)cc2)o1,-1,15,3,/,4,43*
SMILES,SIRT5 block,rRNA inh HTS,E-selectin induc,C2C12 statin,FN deposition inh,FGF22 binding
Cc1noc(C)c1NC(=O)Nc1ccc2c(c1)C(=O)N([C@@H](C)CO)C[C@@H](C)[C@@H](CN(C)C(=O)C1CCCCC1)OCCCC[C@H](C)O2,0,-2,0,/,/,1
COc1ccccc1N1CCN(/N=C\c2sccc2C)CC1,1,-28*,-6,/,-1,0
Cc1cc(OCc2ccccc2)ccc1/C(O)=C1/C(=O)C(=O)N(Cc2cccnc2)C1c1ccncc1 (centres undefined),3,-29*,1,7,1,0
O=C(Nc1ccc(Cl)cc1)N1C[C@H]2[C@@H](c3ccccc31)[C@H](CO)N2C(=O)c1cccnc1,2,-30,0,-4,2,0
CCCNC(=O)N(C)C[C@H]1Oc2ncc(C3=CCCC3)cc2C(=O)N([C@@H](C)CO)C[C@H]1C,-5,3,0,22,/,0
O=[N+]([O-])c1cc(S(=O)(=O)C(F)(F)F)ccc1Sc1nc2ccccc2s1,/,/,/,86*,/,/
O=C(Cn1nc(-c2ccc(Cl)cc2)ccc1=O)NCC1COCCO1 (centres undefined),18*,-3,0,19,1,-1
